In brackets after ≈: the same amount, converted by molar mass. Activity calls are given as the source filed them. The rule behind the calls is not given here. Bounds are passed on as bounds.

As usually defined, the MIC is the least concentration at which growth counts as inhibited. Low readings indicate a more susceptible organism, high ones a less susceptible organism.

For one test, the system named is Tritrichomonas foetus. Nature of the test: Antibacterial activity against Tritrichomonas foetus 1002-96-27 after 48 hrs by ten-fold serial dilution method. The test is classed as functional. Particulars: 1002-96-27, 48 h. In short, it runs like this: (§1)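 Trichomonads were cultured in Diamond medium with 5% serum and incubated 48 h at 37 °C. Cultures were examined microscopically for motile cells, and the MIC (µg/mL) is the lowest concentration giving no motile organisms.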
In turn, `Cn1c([N+](=O)[O-])cnc1SCCCCCCCCCC(=O)O` registered an MIC of 1 µg/mL (≈ 3.04 µM).
On the same count and under the same terms, the figure for `Cn1c([N+](=O)[O-])cnc1SCCCCCCOc1ccc(C(=O)O)cc1` is 1 µg/mL (≈ 2.64 µM); for `Cn1c([N+](=O)[O-])cnc1S(=O)(=O)CCCCCCCOc1ccccc1[N+](=O)[O-]` it is above 100 µg/mL.
The same measure, in the same setting: for `Cn1c([N+](=O)[O-])cnc1[S+]([O-])CCC(=O)O` (stereo unspecified) the value was 10 µg/mL (≈ 40.4 µM); for `Cn1c([N+](=O)[O-])cnc1[S+]([O-])CCCCC(=O)O` (stereo unspecified), above 100 µg/mL.
On the same count and under the same terms, for `Br.Cn1ccnc1SCCCCOc1ccccc1` the value was above 100 µg/mL; for `Cn1c([N+](=O)[O-])cnc1SCCCCCCCCCCCC(=O)O`, 10 µg/mL (≈ 28 µM).
`Cc1ncc([N+](=O)[O-])n1CCO` [METRONIDAZOLE]: it took 1 µg/mL (≈ 5.84 µM) to inhibit growth (MIC).

In the next test the test system is Bacteroides fragilis. The experiment in a line: Antibacterial activity against Bacteroides fragilis ATCC 23745 after 24 hrs by ten-fold serial dilution method. The test is classed as functional. Particulars: ATCC 23745, 24 h. In outline:
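Grown in Fluid Thioglycollate Broth and incubated 24 h at 37 °C. Growth was read by eye, and the MIC (µg/mL) is the lowest concentration that prevented visible growth.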
Molecule `Cn1c([N+](=O)[O-])cnc1SCCCCCCCCCC(=O)O` yielded a minimum inhibitory concentration (MIC) of 10 µg/mL (≈ 30.4 µM).
Still for that read-out and setting: for `Cn1c([N+](=O)[O-])cnc1SCCCCCCOc1ccc(C(=O)O)cc1` the value was 1 µg/mL (≈ 2.64 µM); for `Cn1c([N+](=O)[O-])cnc1S(=O)(=O)CCCCCCCOc1ccccc1[N+](=O)[O-]`, above 100 µg/mL.
On the same count and under the same terms, the figure for `Cn1c([N+](=O)[O-])cnc1[S+]([O-])CCC(=O)O` (stereo unspecified) is 10 µg/mL (≈ 40.4 µM); for `Cn1c([N+](=O)[O-])cnc1[S+]([O-])CCCCC(=O)O` (stereo unspecified) it is 100 µg/mL (≈ 363 µM); for `Br.Cn1ccnc1SCCCCOc1ccccc1` it is above 100 µg/mL.
Same read-out and setting: for `Cn1c([N+](=O)[O-])cnc1SCCCCCCCCCCCC(=O)O` the value was 100 µg/mL (≈ 280 µM).
Molecule `Cc1ncc([N+](=O)[O-])n1CCO` [METRONIDAZOLE] yielded an MIC of 1 µg/mL (≈ 5.84 µM).

The subject of a further test is Pentatrichomonas hominis. Nature of the test: Antibacterial activity against Pentatrichomonas hominis ATCC 30000 after 48 hrs by ten-fold serial dilution method. The test is classed as functional. Particulars: ATCC 30000, 48 h. In short, it runs like this: as §1
In the case of `Cn1c([N+](=O)[O-])cnc1SCCCCCCCCCC(=O)O`, 1 µg/mL (≈ 3.04 µM) was the least that counted as inhibitory (MIC).
Still for that read-out and setting: the figure for `Cn1c([N+](=O)[O-])cnc1SCCCCCCOc1ccc(C(=O)O)cc1` is 1 µg/mL (≈ 2.64 µM); for `Cn1c([N+](=O)[O-])cnc1S(=O)(=O)CCCCCCCOc1ccccc1[N+](=O)[O-]` it is above 100 µg/mL.
The same measure, in the same setting: for `Cn1c([N+](=O)[O-])cnc1[S+]([O-])CCC(=O)O` (stereo unspecified) the value was 10 µg/mL (≈ 40.4 µM); for `Cn1c([N+](=O)[O-])cnc1[S+]([O-])CCCCC(=O)O` (stereo unspecified), 100 µg/mL (≈ 363 µM); for `Br.Cn1ccnc1SCCCCOc1ccccc1`, above 100 µg/mL.
As for `Cn1c([N+](=O)[O-])cnc1SCCCCCCCCCCCC(=O)O`, the MIC came out at 10 µg/mL (≈ 28 µM).
Same read-out and setting: the figure for `Cc1ncc([N+](=O)[O-])n1CCO` [METRONIDAZOLE] is 1 µg/mL (≈ 5.84 µM).

The subject of a further test is Candida albicans. The experiment in a line: Antifungal activity against Candida albicans. Type of test: functional, organism-based.
Conditions: not given
Turning to `Cn1c([N+](=O)[O-])cnc1SCCCCCCCCCC(=O)O`, the outcome was inactive.
The same measure, in the same setting: the entry for `Cn1c([N+](=O)[O-])cnc1SCCCCCCOc1ccc(C(=O)O)cc1` is “inactive”; for `Cn1c([N+](=O)[O-])cnc1S(=O)(=O)CCCCCCCOc1ccccc1[N+](=O)[O-]` it is “inactive”; for `Cn1c([N+](=O)[O-])cnc1[S+]([O-])CCC(=O)O` (stereo unspecified) it is “inactive”.
On the same count and under the same terms, the entry for `Cn1c([N+](=O)[O-])cnc1[S+]([O-])CCCCC(=O)O` (stereo unspecified) is “inactive”.
Still for that read-out and setting: for `Br.Cn1ccnc1SCCCCOc1ccccc1` the value was “inactive”.
`Cn1c([N+](=O)[O-])cnc1SCCCCCCCCCCCC(=O)O`: the result was inactive.
On the same count and under the same terms, the entry for `Cc1ncc([N+](=O)[O-])n1CCO` [METRONIDAZOLE] is “inactive”.

The test system of a further test is Clostridium perfringens. The experiment in a line: Antibacterial activity against Clostridium perfringens ATCC 13124 after 24 hrs by ten-fold serial dilution method. The test is classed as functional. Particulars: ATCC 13124, 24 h. In short, it runs like this: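 Grown in Fluid Thioglycollate Broth and incubated 24 h at 37 °C. Growth was checked by eye after incubation. MIC was taken as the lowest concentration, in μg/mL, that prevented visible growth.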
`Cn1c([N+](=O)[O-])cnc1SCCCCCCCCCC(=O)O` returned an MIC of 10 µg/mL (≈ 30.4 µM).
Same read-out and setting: the figure for `Cn1c([N+](=O)[O-])cnc1SCCCCCCOc1ccc(C(=O)O)cc1` is 10 µg/mL (≈ 26.4 µM).
Molecule `Cn1c([N+](=O)[O-])cnc1S(=O)(=O)CCCCCCCOc1ccccc1[N+](=O)[O-]` returned an MIC above 100 µg/mL.
The same measure, in the same setting: for `Cn1c([N+](=O)[O-])cnc1[S+]([O-])CCC(=O)O` (stereo unspecified) the value was 100 µg/mL (≈ 404 µM); for `Cn1c([N+](=O)[O-])cnc1[S+]([O-])CCCCC(=O)O` (stereo unspecified), above 100 µg/mL; for `Br.Cn1ccnc1SCCCCOc1ccccc1`, above 100 µg/mL.
Still for that read-out and setting: the figure for `Cn1c([N+](=O)[O-])cnc1SCCCCCCCCCCCC(=O)O` is above 100 µg/mL; for `Cc1ncc([N+](=O)[O-])n1CCO` [METRONIDAZOLE] it is 10 µg/mL (≈ 58.4 µM).

In another test the test system is Neisseria gonorrhoeae. The experiment in a line: Antibacterial activity against Neisseria gonorrhoeae ATCC 19424 after 48 hrs by ten-fold serial dilution method. Particulars: ATCC 19424, 48 h. The test is classed as functional. In short, it runs like this: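 Tested on chocolate agar made from GC agar base with hemoglobin and Supplement C, incubated 48 h at 37 °C. Plates were checked visually, and the MIC (µg/mL) is the lowest concentration with no visible growth.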
Molecule `Cn1c([N+](=O)[O-])cnc1SCCCCCCCCCC(=O)O` registered an MIC of 0.1 µg/mL (≈ 0.304 µM).
`Cn1c([N+](=O)[O-])cnc1SCCCCCCOc1ccc(C(=O)O)cc1`: the MIC worked out at 0.1 µg/mL (≈ 0.264 µM).
Still for that read-out and setting: the figure for `Cn1c([N+](=O)[O-])cnc1S(=O)(=O)CCCCCCCOc1ccccc1[N+](=O)[O-]` is above 100 µg/mL; for `Cn1c([N+](=O)[O-])cnc1[S+]([O-])CCC(=O)O` (stereo unspecified) it is above 100 µg/mL.
On the same count and under the same terms, the figure for `Cn1c([N+](=O)[O-])cnc1[S+]([O-])CCCCC(=O)O` (stereo unspecified) is 100 µg/mL (≈ 363 µM).
The molecule `Br.Cn1ccnc1SCCCCOc1ccccc1` had an MIC of 100 µg/mL.
The same measure, in the same setting: for `Cn1c([N+](=O)[O-])cnc1SCCCCCCCCCCCC(=O)O` the value was above 100 µg/mL; for `Cc1ncc([N+](=O)[O-])n1CCO` [METRONIDAZOLE], above 100 µg/mL.

The next test deals with Trichomonas vaginalis. Nature of the test: Antibacterial activity against Trichomonas vaginalis ATCC 30001 after 48 hrs by ten-fold serial dilution method. The test is classed as functional. Particulars: ATCC 30001, 48 h. In outline:
as §1
The molecule `Cn1c([N+](=O)[O-])cnc1SCCCCCCCCCC(=O)O` displayed an MIC of 10 µg/mL (≈ 30.4 µM).
Same read-out and setting: for `Cn1c([N+](=O)[O-])cnc1SCCCCCCOc1ccc(C(=O)O)cc1` the value was 1 µg/mL (≈ 2.64 µM); for `Cn1c([N+](=O)[O-])cnc1S(=O)(=O)CCCCCCCOc1ccccc1[N+](=O)[O-]`, above 100 µg/mL; for `Cn1c([N+](=O)[O-])cnc1[S+]([O-])CCC(=O)O` (stereo unspecified), 10 µg/mL (≈ 40.4 µM).
In the case of `Cn1c([N+](=O)[O-])cnc1[S+]([O-])CCCCC(=O)O` (stereo unspecified), the MIC was 100 µg/mL (≈ 363 µM).
Regarding `Br.Cn1ccnc1SCCCCOc1ccccc1`, the MIC was above 100 µg/mL.
The same measure, in the same setting: the figure for `Cn1c([N+](=O)[O-])cnc1SCCCCCCCCCCCC(=O)O` is 10 µg/mL (≈ 28 µM); for `Cc1ncc([N+](=O)[O-])n1CCO` [METRONIDAZOLE] it is 10 µg/mL (≈ 58.4 µM).

These data come from ChEMBL document CHEMBL3272259, “Nitroimidazoles with antibacterial activity against Neisseria gonorrhoeae” (1977).
